In ChEMBL document CHEMBL1800056, “Discovery of 2-(6-{[(6-fluoroquinolin-2-yl)methyl]amino}bicyclo[3.1.0]hex-3-yl)-N-hydroxypyrimidine-5-carboxamide (CHR-3996), a class I selective orally active histone deacetylase inhibitor” (J Med Chem, 2010) one finds solubility, Activity and concentration data, which are given here for one compound.

The nature of data set [1]: Aqueous solubility of the compound in PBS at pH 7.4. In kind it is physicochemical.
Data set [2] deals with LoVo. The data set can be described thus: Antitumor activity against human LoVo cells xenografted in nude BALB/c mouse assessed as reduction in tumor volume at 25 mg/kg, po administered QD for 19 days. It counts as functional, organism-based. Also on record: dose 25 mg/kg. The essentials: (§1)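 LoVo colorectal xenograft grown subcutaneously in female BALB/c nude mice, run at EpiStem. Compound given orally daily at 25 or 50 mg/kg; tumor volume followed.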

Data set [3] deals with LoVo. The experiment in a line: Antitumor activity against human LoVo cells xenografted in nude BALB/c mouse assessed as reduction in tumor volume at 50 mg/kg, po administered QD for 19 days. In kind it is functional, organism-based. Further details: dose 50 mg/kg. The essentials:
as §1
For orientation: Xenograft models place foreign cells or tissue in a host animal.

Data set [4] can be described thus: Drug level in tumor of BALB/c mouse at 50 mg/kg, po administered daily for 14 days. In kind it is ADME, organism-based, Neoplasm. Further details: dose 50 mg/kg, route oral. To be noted: read-out: Drug uptake. The essentials:
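HCT116 xenografts in female nude BALB/c mice, run at EpiStem. Oral daily dosing for 14 days in 5% DMSO-saline at 50 or 75 mg/kg. Tumor volume measured relative to start; drug concentrations in tumor and plasma measured.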

In brackets after ≈: the same amount, converted by molar mass. Activity calls are given as the source filed them. The calls are words filed in the database; no cut-off is given here.

Consider `O=C(NO)c1cnc(N2C[C@@H]3[C@H](C2)[C@H]3NCc2ccc3cc(F)ccc3n2)nc1` [NANATINOSTAT], for which, in data set [1], the solubility (usually the dissolved amount per volume that the medium holds) is 1 µg/mL (≈ 2.54 µM). Moreover, the result in data set [2] and in data set [3] was Active. In data set [4], the concentration at 336 h came out at 133 ng/mL.
